Screening results: PubChem, several laboratories
Arr AP2 block = inhibitors of beta-arrestin/AP2 binding, primary screen, biochemical, GPCR trafficking, flow cytometry; FITC-arrestin peptide / GST-AP2 beads; AP2 beta2 appendage carries R879A mutation; AID 504490, 2011; 340,000 compounds, 0.31% hits; inhibition, % at 10 µM; beta-arrestin 1 C-terminal peptide binding to AP2 beta2-adaptin appendage (human);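 active means inhibition above a set limit, near 3 SD of compounds lacking own fluorescence, cut at about 54% in these data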;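 further: plate controls were DMSO wells for no effect and 5 µM unlabelled arrestin peptide for full effect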
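System: GST-tagged AP2 beta2-adaptin appendage (R879A) on 4 µm glutathione beads / Reagent: FITC-arrestin peptide, 50 nM / Detection: HyperCyt-sampled flow cytometry, FL1 channel, ex 488/em 535 nm / Timing: 12 min plus 1 h, RT / Buffer or medium: PBS plus Tween 20 (0.05%) and BSA (0.1%)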
ATG4B inhibitor = ATG4B protease inhibitors, primary screen, biochemical, fluorescence, uHTS | 340,000 compounds, 0.51% hits | ATG4B cleavage of LC3-PLA2, NBD-HPC fluorescence, 1 h | AID 504462, 2011 | Cysteine protease ATG4B (Homo sapiens), Q9Y4P1 | inhibition, % at 8.33 µM; in the data active means inhibition above about 40%
Target sequence (Q9Y4P1 whole entry, looked up): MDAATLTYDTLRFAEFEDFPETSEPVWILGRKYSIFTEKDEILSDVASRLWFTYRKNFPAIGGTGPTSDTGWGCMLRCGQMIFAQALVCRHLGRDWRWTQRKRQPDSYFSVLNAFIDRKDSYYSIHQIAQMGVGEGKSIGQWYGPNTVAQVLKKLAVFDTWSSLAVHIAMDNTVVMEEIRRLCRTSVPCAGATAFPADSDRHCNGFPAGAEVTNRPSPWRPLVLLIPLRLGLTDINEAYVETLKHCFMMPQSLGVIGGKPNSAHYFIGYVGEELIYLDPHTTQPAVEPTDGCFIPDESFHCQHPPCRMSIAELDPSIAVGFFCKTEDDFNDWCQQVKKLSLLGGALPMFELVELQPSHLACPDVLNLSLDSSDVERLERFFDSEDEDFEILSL
Myeloid diff MLP = induction of myeloid progenitor differentiation, primary screen, cell-based, flow cytometry, MLPCN library; ER-HoxA9 myeloid progenitors, lysozyme-GFP differentiation; calls only at 10 µM; 360,000 compounds, 1% hits; AID 624256, 2012;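 active means normalized GFP-positive differentiation at or above the plate's own cutoff, the solvent-only control mean plus 3 SD; inconclusive means no clear call, values can overlap the other calls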;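 further: cells exposed to compound for four days before flow analysis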
ABCB6 inh MLPCN = ABCB6 transporter inhibitors, primary screen, K562-ABCB6 cells, flow cytometry, MLPCN library. K562-ABCB6 porphyrin accumulation, 1 h; active compounds read low. fluorescence ratio to DMSO, % at 10 µM. ATP-binding cassette sub-family B member 6 (Homo sapiens), Q9NP58. 360,000 compounds, 0.19% hits;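 active means fluorescence ratio to DMSO below 75%, the collection mean minus 3 SD; inconclusive means too few cells collected in the well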;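 further: signal is porphyrin accumulated inside mitochondria; 100% equals median channel fluorescence of DMSO control wells; lower ratio means ABCB6 inhibition with less porphyrin fluorescence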
Exocytosis inh = LAMP-1 surface exposure blockers, TALL-104 cells – cell-based, flow cytometry, MLPCN library, primary screen; AID 651702, 2012; TALL-104 LAMP-1 surface exposure; cells stimulated with thapsigargin and PMA; inhibition, % at 10 µM; 360,000 compounds, 0.66% hits;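 active means inhibition above about 55%, limit read from the data; inconclusive means no clear call, values can overlap the other calls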
CendR NRP1 mod = modulators of CendR peptide binding to NRP-1, primary screen, biochemical, fluorescence polarization, uHTS; 360,000 compounds, 0.85% hits; FAM-RPARPAR peptide binding to NRP-1; inhibition, % at 25 µM; Neuropilin-1 (Homo sapiens), O14786;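 active means inhibition or corrected inhibition above about 18%, plus a signal ratio from 0.5 to 1.5, limit read from the data, passing the limit was not always enough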
Myeloid diff = inducers of myeloid progenitor differentiation, confirmation, cell-based, GFP/Mac1 flow cytometry, cherry pick 01. shares compounds with Myeloid diff MLP. ER-HoxA9 myeloid progenitors, GFP/Mac1 double-positive flow. calls only. 2,300 compounds, 2% hits. AID 651706, 2012;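 active means share of green or green-and-red cells above 9 and 9% in run 1 or 4 and 3% in run 2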
GFP autofluor = compound fluorescence in myeloid differentiation counter-screen; shares compounds with Myeloid diff MLP; ER-HoxA9 myeloid progenitors, no estrogen, GFP autofluorescence flow cytometry; vehicle wells 0%, positive control 100%; fluorescence response, % (test concentration not listed); 2,300 compounds, 7.4% hits; AID 651707;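 active means over 5% cells positive for green fluorescent reporter, or over 2% positive for both it and APC stain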;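 further: range taken on the double positive population between DMSO and positive control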
Numbers without * were called inactive. The list is not random: actives were taken first. Their share in the collection is about 3.3%.

Screening C[C@H]1CN=C(N(C)C)N1CCCC1CCCC1 returned Arr AP2 block 9.1, ATG4B inhibitor -12.6, Myeloid diff MLP inactive, ABCB6 inh MLPCN 80.0, Exocytosis inh 5.8 and CendR NRP1 mod 13.8.
`C[C@@H]1CN([C@@H](C)CO)S(=O)(=O)c2ccc(Br)cc2O[C@H]1CN(C)C(=O)CN(C)C` gave Myeloid diff MLP active, ABCB6 inh MLPCN 98.0, Exocytosis inh 3.7, CendR NRP1 mod -0.3, Myeloid diff inactive and GFP autofluor 0.0.
`CC1CCN(C(=O)c2[nH]cnc2C(=O)N[C@H](C)c2ccccc2)CC1` gave Arr AP2 block 24.3, ATG4B inhibitor -6.2, Myeloid diff MLP inactive, ABCB6 inh MLPCN 104.0, Exocytosis inh 2.1 and CendR NRP1 mod -2.1.
For COc1ccc(-c2ccc([C@H]3[C@@H]4C=CCC[C@@]4(C)C(=O)N3Cc3ccccc3)c(F)c2)cc1 the results were Arr AP2 block -3.0, ATG4B inhibitor 18.2, Myeloid diff MLP inactive, ABCB6 inh MLPCN 93.0, Exocytosis inh 0.1, CendR NRP1 mod -2.4, Myeloid diff inactive and GFP autofluor 0.0.
`OCC[C@H]1C[C@H](O)[C@@H](O)[C@@]2(OCCCc3ccccc32)O1` gave Arr AP2 block -1.7, ATG4B inhibitor -2.0, Myeloid diff MLP active, ABCB6 inh MLPCN 102.0, Exocytosis inh -0.7, CendR NRP1 mod 0.2, Myeloid diff inactive and GFP autofluor 0.5.
For CS(=O)(=O)N1CCC(C(=O)Nc2cc(Cl)c(Cl)cc2Cl)CC1 the results were Arr AP2 block 9.4, ATG4B inhibitor -2.0, Myeloid diff MLP inactive, ABCB6 inh MLPCN 128.0, Exocytosis inh 8.3, CendR NRP1 mod -1.6, Myeloid diff inactive and GFP autofluor 2.0.
Screening COc1cc(CNCCc2c[nH]c3ccccc23)ccc1OCc1ccc(F)cc1 returned Arr AP2 block -1.5, ATG4B inhibitor -6.6, Myeloid diff MLP inactive, ABCB6 inh MLPCN 102.0, Exocytosis inh 34.8, CendR NRP1 mod 0.3, Myeloid diff inactive and GFP autofluor 0.0.
Cc1ccccc1N(CC(=O)NCCSCc1ccco1)S(C)(=O)=O was read as Arr AP2 block 9.2, ATG4B inhibitor -6.0, Myeloid diff MLP active, ABCB6 inh MLPCN 100.0, Exocytosis inh -0.7, CendR NRP1 mod 0.4, Myeloid diff inactive and GFP autofluor 0.6.
`Nc1ccc(Sc2nnnn2-c2ccccc2)c(Cl)c1` gave Arr AP2 block -6.2, ATG4B inhibitor -2.0, Myeloid diff MLP inactive, ABCB6 inh MLPCN 98.0, Exocytosis inh 0.6 and CendR NRP1 mod 1.1.
For CN1/C(=C\C=Nc2ccc3ccccc3c2)C(C)(C)c2ccccc21 the results were Arr AP2 block 11.7, Myeloid diff MLP inactive, ABCB6 inh MLPCN 106.0, Exocytosis inh 45.3 and CendR NRP1 mod -105.2.
CNc1ncnc2c1ncn2[C@H]1CN(Cc2ccc3c(c2)OCO3)C[C@@H](CO)O1 was read as Myeloid diff MLP inactive, ABCB6 inh MLPCN 98.0, Exocytosis inh -4.5 and CendR NRP1 mod -8.9.
